Experimental data published in ChEMBL document CHEMBL1157821, “In vitro photodynamic therapy and quantitative structure-activity relationship studies with stable synthetic near-infrared-absorbing bacteriochlorin photosensitizers” (J Med Chem, 2010).

Key:
[1] = Octanol-water partition coefficient, log P by stir-flask method; format: physicochemical
Procedure, shortened: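 About 2 mL octanol and 2 mL water were pre-stirred 3 h at room temperature. Under 0.5 mg bacteriochlorin was added and stirred 24 h at 100–200 rpm, then the phases settled for 30 min. An aliquot of each phase was diluted in DMSO and the Qy(0,0) absorbance ratio (octanol/water) was taken. A phase with no detectable compound was set at A=0.001 as a bound.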

HeLa [2] = assay: Photocytotoxicity against human HeLa cells after 24 hrs by MTT assay in presence of 10 J/cm2 laser; format: functional; details: light or radiation study, read-out: LD50 (the source's name)
Procedure, shortened: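 HeLa cells (5000/well) grown 24 h, then incubated 24 h with bacteriochlorin at 0.001–10 μM in complete RPMI with 10% serum (DMSO ≤0.2%). Medium replaced, then 10 J/cm2 of 732 nm laser light given (780 nm LED, 50 mW/cm2, for one compound). MTT (4 h, 562 nm) 24 h later. Survival is relative to untreated controls. LD50 in nM. Experiments done in triplicate.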

HeLa [3] = assay: Cellular uptake in human HeLa cells measured per mg of protein at 20.5 uM after 24 hrs by fluorescence measurements; format: ADME, cell-based
Procedure, shortened: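 HeLa in RPMI with 10% heat-inactivated FBS, 5000 cells/well, grown 24 h, then given bacteriochlorin in complete medium (DMSO ≤0.2%) for 24 h. Cells were rinsed with warm PBS and lysed in SOLVABLE, 37 °C, 2 h. Fluorescence was read at ex 402/em 730 nm against per-compound calibration curves and normalized to BCA protein, giving nmol per mg protein. Three repeats.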

HeLa [4] = assay: Cellular uptake in human HeLa cells assessed as localization to lysosomes at 1 uM after 24 hrs by confocal fluorescence microscopy; format: ADME, cell-based
Procedure, shortened: (§1)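 HeLa plated in 35 mm dishes, attached overnight, then given 1 μM bacteriochlorin in complete medium for 24 h. After a PBS wash, cells got 5 μg/mL LysoTracker green DND-26, MitoTracker green FM or ER-Tracker green for 30 min at 37 °C, then were washed again. Confocal imaging used 488 nm excitation, 515 ± 10 nm (tracker) or >580 nm (bacteriochlorin) emission, and a 63× water objective.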

HeLa [5] = assay: Cellular uptake in human HeLa cells assessed as localization to endoplasmic reticulum at 1 uM after 24 hrs by confocal fluorescence microscopy; format: ADME, cell-based; procedure, shortened: as §1
HeLa [6] = assay: Cellular uptake in human HeLa cells assessed as localization to mitochondria at 1 uM after 24 hrs by confocal fluorescence microscopy; format: ADME, cell-based; procedure, shortened: as §1

Compound: CC1(C)Cc2cc3[nH]c(cc4nc(cc5[nH]c(cc1n2)cc5C(=O)NCCN)CC4(C)C)cc3C(=O)NCCN
- logP ([1]; read-out: logP): -0.5
- CC50 (HeLa [2]): 3000 nM
- Drug uptake (HeLa [3]): 7.7 nmol/mg
- Drug uptake (HeLa [4]): Active

Compound: COCCC(CCOC)c1cc2cc3nc(cc4[nH]c(cc5nc(cc1[nH]2)CC5(C)C)cc4C(CCOC)CCOC)CC3(C)C
- logP ([1]; read-out: logP): ≥ 2.5
- Drug uptake (HeLa [3]): 11.7 nmol/mg

Compound: CC1(C)Cc2cc3[nH]c(cc4nc(cc5[nH]c(cc1n2)cc5C#CC[N+](C)(C)C)CC4(C)C)cc3C#CC[N+](C)(C)C.[Cl-].[Cl-]
- logP ([1]; read-out: logP): 0.9
- CC50 (HeLa [2]): 2000 nM
- Drug uptake (HeLa [3]): 8.2 nmol/mg

Compound: COCCN(CCOC)C(=O)c1cc2cc3nc(cc4[nH]c(cc5nc(cc1[nH]2)CC5(C)C)cc4C(=O)N(CCOC)CCOC)CC3(C)C
- logP ([1]; read-out: logP): ≥ 1.9
- CC50 (HeLa [2]): 60 nM
- Drug uptake (HeLa [3]): 15 nmol/mg

Compound: CC1(C)Cc2cc3[nH]c(cc4nc(cc5[nH]c(cc1n2)cc5C(=O)/C=C/c1cc(O)cc(O)c1)CC4(C)C)cc3C(=O)/C=C/c1cc(O)cc(O)c1
- logP ([1]; read-out: logP): ≥ 1.8
- CC50 (HeLa [2]): 200 nM
- Drug uptake (HeLa [3]): 1.8 nmol/mg

Compound: CC1(C)Cc2cc3[nH]c(cc4nc(cc5[nH]c(cc1n2)cc5-c1cc(O)cc(O)c1)CC4(C)C)cc3-c1cc(O)cc(O)c1
- logP ([1]; read-out: logP): ≥ 2.5
- CC50 (HeLa [2]): 80 nM
- Drug uptake (HeLa [5]): Active
- Drug uptake (HeLa [3]): 13.5 nmol/mg
- Drug uptake (HeLa [6]): Active

Compound: CC1(C)Cc2cc3[nH]c(cc4nc(cc5[nH]c(cc1n2)cc5C(=O)N1CC[N+](C)(C)CC1)CC4(C)C)cc3C(=O)N1CC[N+](C)(C)CC1.[Cl-].[Cl-]
- logP [1]: -1
- CC50 (HeLa [2]): 800 nM
- Drug uptake (HeLa [3]): 1.8 nmol/mg

Compound: CC1(C)Cc2cc3[nH]c(cc4nc(cc5[nH]c(cc1n2)cc5C(=O)N(CCN)CCN)CC4(C)C)cc3C(=O)N(CCN)CCN
- logP ([1]; read-out: logP): -1.4
- CC50 (HeLa [2]): 800 nM
- Drug uptake (HeLa [3]): 1.8 nmol/mg

Compound: CC1(C)Cc2cc3[nH]c(cc4nc(cc5[nH]c(cc1n2)cc5-c1cc(OCCO)cc(OCCO)c1)CC4(C)C)cc3-c1cc(OCCO)cc(OCCO)c1
- logP ([1]; read-out: logP): ≥ 2.2
- CC50 (HeLa [2]): 15 nM
- Drug uptake (HeLa [3]): 10.4 nmol/mg

Compound: CC1(C)Cc2cc3[nH]c(cc4nc(cc5[nH]c(cc1n2)cc5CN(CCO)CCO)CC4(C)C)cc3CN(CCO)CCO
- logP ([1]; read-out: logP): 2.3
- CC50 (HeLa [2]): 100 nM
- Drug uptake (HeLa [5]): Active
- Drug uptake (HeLa [3]): 8.2 nmol/mg
- Drug uptake (HeLa [4]): Active

Compound: COCCOCCOCCOCCNCc1cc(CNCCOCCOCCOCCOC)cc(-c2c3nc(cc4[nH]c(cc4-c4ccc(C)cc4)c(OC)c4nc(cc5[nH]c2cc5-c2ccc(C)cc2)C(C)(C)C4)C(C)(C)C3)c1
- logP ([1]; read-out: logP): ≥ 2.2
- CC50 (HeLa [2]): 500 nM
- Drug uptake (HeLa [3]): 3.9 nmol/mg

Compound: CC1(C)Cc2cc3[nH]c(cc4nc(cc5[nH]c(cc1n2)cc5C(=O)O)CC4(C)C)cc3C(=O)O
- logP ([1]; read-out: logP): 1.4
- CC50 (HeLa [2]): 4000 nM
- Drug uptake (HeLa [3]): 0.72 nmol/mg
